Assay results taken from ChEMBL document CHEMBL5113464, “A multi-pronged evaluation of aldehyde-based tripeptidyl main protease inhibitors as SARS-CoV-2 antivirals” (Eur J Med Chem, 2022).

Tests used:
[1] = molecular target: T1, Replicase polyprotein 1ab (Severe acute respiratory syndrome coronavirus 2, UniProt P0DTD1); experiment: Inhibition of eGFP fused SARS-CoV2 main protease transfected in HEK293T/17 cells incubated for 72 hrs by fluorescence based flow cytometry analysis; type: cell-based
[2] = molecular target: T1, Replicase polyprotein 1ab; experiment: Inhibition of His/SUMO tagged SARS-CoV2 main protease expressed in Escherichia coli BL21 (DE3) cells using Dabcyl-KTSAVLQSGFRKME-Edans as substrate preincubated for 30 mins followed by substrate addition and measured after 30 mins by fluorescence plate reader analysis
SARS-CoV-2 [3] = experiment: Antiviral activity against SARS-Cov2 USA-WA1/2020 infected in African green monkey Vero E6 cells assessed as viral plaque reduction measured after 3 days by plaque reduction neutralization test; type: functional, organism-based; settings: Severe acute respiratory syndrome coronavirus 2, USA-WA1/2020, Vero C1008, 72 h
SARS-CoV-2 [4] = experiment: Antiviral activity against SARS-Cov2 Beta infected in African green monkey Vero E6 cells assessed as viral plaque reduction measured after 3 days by plaque reduction neutralization test; type: functional, organism-based; settings: Severe acute respiratory syndrome coronavirus 2, Beta, Vero C1008, 72 h
SARS-CoV-2 [5] = experiment: Antiviral activity against SARS-Cov2 Delta infected in African green monkey Vero E6 cells assessed as viral plaque reduction measured after 3 days by plaque reduction neutralization test; type: functional, organism-based; settings: Severe acute respiratory syndrome coronavirus 2, Delta, Vero C1008, 72 h
[6] = Cytotoxicity against HEK293T/17 cells by MTT assay; type: toxicity, cell-based; settings: human
Procedure, shortened: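 MTT viability assay in 293T cells. CC50 is derived from cytotoxicity curves of compound concentration versus viability.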

CC(C)[C@H](NC(=O)OCc1ccccc1)C(=O)N[C@@H](Cc1cccs1)C(=O)N[C@H](C=O)C[C@@H]1CCNC1=O
EC50 [1]: Nd(Insoluble)
IC50 [2]: Nd(Insoluble)

CC(C)C[C@H](NC(=O)[C@@H](NC(=O)OCc1cccc(Cl)c1)[C@@H](C)OC(C)(C)C)C(=O)N[C@H](C=O)C[C@@H]1CCNC1=O
EC50 (SARS-CoV-2 [3]): 1900 nM
EC50 (SARS-CoV-2 [4]): 650 nM
EC50 (SARS-CoV-2 [5]): 1600 nM
CC50 ([6]; hek293t/17): 183000 nM

C[C@@H](OC(C)(C)C)[C@H](NC(=O)OCc1ccccc1)C(=O)N[C@@H](CC1CC1)C(=O)N[C@H](C=O)C[C@@H]1CCNC1=O
EC50 (SARS-CoV-2 [3]): 1200 nM
EC50 (SARS-CoV-2 [4]): 1800 nM
EC50 (SARS-CoV-2 [5]): 1100 nM
CC50 ([6]; HEK293T/17 cells): > 200000 nM

CC(C)[C@H](NC(=O)OCc1cccc(Cl)c1)C(=O)N[C@@H](CC1CCCCC1)C(=O)N[C@H](C=O)C[C@@H]1CCNC1=O
EC50 (SARS-CoV-2 [3]): > 5000 nM
EC50 (SARS-CoV-2 [4]): > 5000 nM
EC50 (SARS-CoV-2 [5]): 3200 nM
CC50 ([6]; hek293t/17): 114000 nM

C[C@@H](OC(C)(C)C)[C@H](NC(=O)OCc1ccccc1)C(=O)N[C@@H](CC(C)(C)C)C(=O)N[C@H](C=O)C[C@@H]1CCNC1=O
EC50 (SARS-CoV-2 [3]): 1200 nM
EC50 (SARS-CoV-2 [4]): 1200 nM
EC50 (SARS-CoV-2 [5]): 580 nM
CC50 ([6]; HEK293T/17 cells): > 200000 nM

C[C@@H](OC(C)(C)C)[C@H](NC(=O)OCc1cccc(Cl)c1)C(=O)N[C@@H](CC1CCCCC1)C(=O)N[C@H](C=O)C[C@@H]1CCNC1=O
EC50 (SARS-CoV-2 [3]): 2200 nM
EC50 (SARS-CoV-2 [4]): 1600 nM
EC50 (SARS-CoV-2 [5]): 870 nM
CC50 ([6]; hek293t/17): 130000 nM

CC(C)(C)C[C@H](NC(=O)[C@@H](NC(=O)OCc1ccccc1)C(C)(C)C)C(=O)N[C@H](C=O)C[C@@H]1CCNC1=O
EC50 (SARS-CoV-2 [3]): > 5000 nM
EC50 (SARS-CoV-2 [4]): 710 nM
EC50 (SARS-CoV-2 [5]): 5000 nM
CC50 ([6]; HEK293T/17 cells): > 200000 nM

CC(OC(C)(C)C)[C@H](NC(=O)OCc1ccccc1)C(=O)N[C@@H](CC1CCCCC1)C(=O)N[C@H](C=O)C[C@@H]1CCNC1=O (single isomer, unassigned)
CC50 ([6]; hek293t/17): 109000 nM
